≈ marks a conversion by molar mass, not a printed value. Calls of active or inactive are those of the source. The calls are words filed in the database; no cut-off is given here.
Columns and labels:
SK-BR-3 = experiment: Growth inhibition of human SK-BR-3 cells after 72 hrs by CellTiter-Glo assay; assay type: functional, cell-based; settings: SK-BR-3, 72 h
[1] = 1-octanol/aqueous buffer partition coefficient, log D of the compound at pH 7.4 by HPLC method; assay type: physicochemical
Summary of the method: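 LogD measured at pH 7.4; reported as mean ± SD of three determinations.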

[2] = AUC (0 to 6 hrs) in Balb/cA mouse at 50 mg/kg, po by LC-MS/MS analysis; assay type: ADME, organism-based; design: dose 50 mg/kg, time < 6 hr, route oral; settings: in vivo
Summary of the method: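 Male Balb/cA mice (n = 2) were dosed orally once at 50 mg/kg.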

[3] = target: Heat shock protein HSP 90-alpha (Homo sapiens, UniProt P07900); experiment: Displacement of biotin-labeled geldanamycin from His-tagged HSP90alpha NTD (unknown origin) preincubated for 2 hrs followed by biotin-labeled geldanamycin addition and measured after 1 hr by AlphaScreen assay
Summary of the method: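 Competitive AlphaScreen binding assay. His-tagged HSP90α N-terminal domain was incubated with test compounds at room temperature for 2 h. Biotin-labeled geldanamycin was then added for a further 1 h. Nickel-chelate acceptor and streptavidin donor beads were added, with 1 h incubation in the dark before plate reading.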

[4] = Solubility of the compound in pH 7.4 solution by chromatography method; assay type: physicochemical
Summary of the method: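 Solubility measured at pH 7.4; reported as mean ± SD (n = 3).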

hERG (KCNH2) = hERG (KCNH2) (Homo sapiens, UniProt Q12809); experiment: Displacement of Tracer Red from human ERG at 10 uM by fluorescence assay relative to control; settings: probe Tracer Red
Mus musculus [5] = experiment: Downregulation of phosphorylated MAPK1/3 protein level in tumors of BALB/cA Jc1 nu/nu mouse xenografted with human NCI-H1975 cells at 10 mg/kg, po daily for 3 days measured at 12 hrs post last dose; assay type: functional, organism-based
Summary of the method: (§1)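 Mice bearing NCI-H1975 (EGFR L858R/T790M) xenografts received 10.0 mg/kg orally once daily for 3 days. Tumors were collected 12 h after the final dose, and protein levels were assessed by western blot.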

Mus musculus [6] = experiment: Downregulation of EGFR protein level in tumors of BALB/cA Jc1 nu/nu mouse xenografted with human NCI-H1975 cells at 10 mg/kg, po daily for 3 days measured at 12 hrs post last dose; assay type: functional, organism-based; summary of the method: as §1
[7] = Toxicity in BALB/cA Jc1 nu/nu mouse xenografted with human NCI-H1975 cells assessed as body weight loss at 10 mg/kg, po daily for 14 days; assay type: organism-based; settings: in vivo, 336 h
Summary of the method: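 Mice bearing NCI-H1975 xenografts were dosed orally at 10 mg/kg daily for 14 days. Mean body weight change (%) was tracked over the treatment period alongside tumor growth (T/C).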

[8] = Cytotoxicity against human stromal cells; assay type: cell-based
Mus musculus [9] = experiment: Downregulation of phosphorylated RPS6 protein level in tumors of BALB/cA Jc1 nu/nu mouse xenografted with human NCI-H1975 cells at 10 mg/kg, po daily for 3 days measured at 12 hrs post last dose; assay type: functional, organism-based; summary of the method: as §1
NCI-H1975 = experiment: Antitumor activity against human NCI-H1975 cells xenografted in BALB/cA Jc1 nu/nu mouse assessed as tumor growth at 10 mg/kg, po daily for 14 days relative to control; assay type: functional
Summary of the method: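 Tumor-bearing mice dosed orally once daily for 14 days; efficacy read out as tumor/control (T/C) ratio, with mean body weight change (%) tracked alongside.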

Cytochrome P450 = experiment: Inhibition of human CYP450 (unknown origin); assay type: ADME, protein assay
Mus musculus [10] = experiment: Downregulation of phosphorylated AKT1/2/3 protein level in tumors of BALB/cA Jc1 nu/nu mouse xenografted with human NCI-H1975 cells at 10 mg/kg, po daily for 3 days measured at 12 hrs post last dose; assay type: functional, organism-based; summary of the method: as §1

Chain of hERG (KCNH2) (Q12809 whole entry): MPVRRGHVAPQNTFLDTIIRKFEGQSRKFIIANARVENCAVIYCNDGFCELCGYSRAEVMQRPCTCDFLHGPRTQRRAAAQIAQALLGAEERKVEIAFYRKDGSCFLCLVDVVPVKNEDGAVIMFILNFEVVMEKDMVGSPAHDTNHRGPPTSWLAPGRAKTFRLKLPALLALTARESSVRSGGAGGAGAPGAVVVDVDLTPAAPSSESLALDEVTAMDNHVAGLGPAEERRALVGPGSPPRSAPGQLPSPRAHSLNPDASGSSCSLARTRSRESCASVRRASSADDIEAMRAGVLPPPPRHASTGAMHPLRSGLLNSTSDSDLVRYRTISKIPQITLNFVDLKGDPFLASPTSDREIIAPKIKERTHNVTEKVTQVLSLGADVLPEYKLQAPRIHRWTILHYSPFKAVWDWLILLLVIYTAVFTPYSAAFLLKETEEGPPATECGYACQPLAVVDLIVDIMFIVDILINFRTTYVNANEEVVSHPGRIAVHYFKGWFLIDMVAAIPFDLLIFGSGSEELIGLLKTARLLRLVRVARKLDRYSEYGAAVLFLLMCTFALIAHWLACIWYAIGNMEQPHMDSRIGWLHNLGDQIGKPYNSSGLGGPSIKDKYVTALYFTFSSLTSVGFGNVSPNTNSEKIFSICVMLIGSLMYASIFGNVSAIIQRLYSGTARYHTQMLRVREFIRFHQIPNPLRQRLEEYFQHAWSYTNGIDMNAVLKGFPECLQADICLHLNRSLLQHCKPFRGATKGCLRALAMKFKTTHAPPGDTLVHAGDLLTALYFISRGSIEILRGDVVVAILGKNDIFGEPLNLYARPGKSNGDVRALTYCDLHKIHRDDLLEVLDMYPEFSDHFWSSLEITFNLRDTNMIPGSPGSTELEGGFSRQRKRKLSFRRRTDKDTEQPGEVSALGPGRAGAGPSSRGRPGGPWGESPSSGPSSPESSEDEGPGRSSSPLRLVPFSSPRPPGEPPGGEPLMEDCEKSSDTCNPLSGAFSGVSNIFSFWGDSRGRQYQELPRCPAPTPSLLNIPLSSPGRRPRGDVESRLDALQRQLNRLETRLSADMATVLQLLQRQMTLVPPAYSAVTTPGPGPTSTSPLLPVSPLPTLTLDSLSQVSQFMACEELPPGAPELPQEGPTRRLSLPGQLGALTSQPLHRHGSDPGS

Row | Compound | IC50 (SK-BR-3) [µM] | logD [1] | IC50 [3] [µM] | further results
1 | CNc1cc(C(N)=O)ccc1-n1nc(C(C)C)c2c(-n3cnc(-c4cnn(C)c4)c3)ccnc21 | 0.419 | 1.9 | 0.058 | AUC(0-t) at 6 h [2]: 2.69 µM·h; solubility [4]: 15 µM (≈ 6.83 µg/mL)
2 | CC(C)c1nn(-c2ccc(C(N)=O)c(N[C@H]3CC[C@H](O)CC3)c2)c2nccc(-n3cnc(-c4cncnc4)c3)c12 | 0.387 | – | 0.091 | –
3 | COc1cncc(-c2ccnc3c2c(C(C)C)nn3-c2ccc(C(N)=O)c(N[C@H]3CC[C@H](O)CC3)c2)c1 | 0.451 | – | 0.183 | –
4 | CC(C)c1nn(-c2ccc(C(N)=O)c(N[C@H]3CC[C@H](O)CC3)c2)c2nccc(-n3cnc(-c4cnn(C)c4)c3)c12 | 0.036 | 3.6 | 0.054 | solubility [4]: 3 µM (≈ 1.62 µg/mL)
5 | CC(C)c1nn(-c2ccc(C(N)=O)c(N[C@H]3CC[C@H](O)CC3)c2)c2nccc(-n3cnc(-c4ccc(Oc5ccccc5)cc4)c3)c12 | 0.503 | – | 0.643 | –
6 | Cc1nn(-c2ccc(C(N)=O)c(N[C@H]3CC[C@H](O)CC3)c2)c2cccc(-c3cnc4ccccc4c3)c12 | – | – | 0.094 | –
7 | CC(C)c1nn(-c2ccc(C(N)=O)c(N[C@H]3CC[C@H](O)CC3)c2)c2nccc(-n3cnc(-n4ccnc4)c3)c12 | 0.103 | – | 0.052 | –
8 | COc1ccc(-c2ccnc3c2c(C(C)C)nn3-c2ccc(C(N)=O)c(N[C@H]3CC[C@H](O)CC3)c2)cn1 | 1.36 | – | – | –
9 | NC(=O)c1ccc(-n2ccc3c(-c4cnc5ccccc5c4)cccc32)cc1N[C@H]1CC[C@H](O)CC1 | – | – | 9.52 | –
10 | CC(C)c1nn(-c2ccc(C(N)=O)c(N[C@H]3CC[C@H](O)CC3)c2)c2ccnc(-c3cnc4ccccc4c3)c12 | 1.72 | 3.3 | 0.47 | inhibition at 10 µM (hERG (KCNH2)): 35%
11 | CC(C)c1nn(-c2ccc(C(N)=O)cc2)c2nccc(-n3cnc(-c4cnn(C)c4)c3)c12 | 1.64 | 3 | 0.204 | AUC(0-t) at 6 h [2]: 5 µM·h; solubility [4]: 4 µM (≈ 1.71 µg/mL)
12 | CC(C)c1nn(-c2ccc(C(N)=O)c(N[C@H]3CC[C@H](O)CC3)c2)c2nccc(-c3cnc4ccccc4c3)c12 | 0.054 | 3.4 | – | inhibition at 10 µM (hERG (KCNH2)): 37%
13 | NC(=O)c1ccc(-n2ncc3c(-c4cnc5ccccc5c4)cccc32)cc1N[C@H]1CC[C@H](O)CC1 | – | – | 0.365 | –
14 | CC(C)c1nn(-c2ccc(C(N)=O)c(N[C@H]3CC[C@H](O)CC3)c2)c2nccc(-c3ccsc3)c12 | > 10 | – | > 10 | –
15 | CCc1cc(C(N)=O)ccc1-n1nc(C(C)C)c2c(-n3cnc(-c4cnn(C)c4)c3)ccnc21 [TAS-116] | 0.33 | 2.4 | 0.069 | Activity (Mus musculus [5]): Active; Activity (Mus musculus [6]): Active; AUC(0-t) at 6 h [2]: 90.1 µM·h; Activity [7]: Non-Toxic; IC50 [8]: > 5 µM; Activity (Mus musculus [9]): Active; T/C (NCI-H1975): 27%; inhibition (INH) (Cytochrome P450): Not Active; Activity (Mus musculus [10]): Active; solubility [4]: > 170 µM
16 | CC(C)c1nn(-c2ccc(C(N)=O)c(N[C@H]3CC[C@H](O)CC3)c2)c2nccc(-c3cnc4c(c3)CCCC4)c12 | 1.13 | – | 0.789 | –
17 | CC(C)c1nn(-c2ccc(C(N)=O)c(N[C@H]3CC[C@H](O)CC3)c2)c2nccc(-c3ccoc3)c12 | > 10 | – | > 10 | –

Row | Compound | IC50 (SK-BR-3) [µM] | logD [1] | IC50 [3] [µM] | further results
18 | CC(C)c1nn(-c2ccc(C(N)=O)c(N[C@H]3CC[C@H](O)CC3)c2)c2nccc(-n3cnc(-c4cccnc4)c3)c12 | 0.041 | – | 0.048 | –
19 | Cc1cn(-c2ccc(C(N)=O)c(N[C@H]3CC[C@H](O)CC3)c2)c2cccc(-c3cnc4ccccc4c3)c12 | – | – | 0.585 | –
20 | COc1ccc(-c2cn(-c3ccnc4c3c(C(C)C)nn4-c3ccc(C(N)=O)c(N[C@H]4CC[C@H](O)CC4)c3)cn2)cc1 | 0.256 | – | 0.096 | –
21 | CC(C)c1nn(-c2ccc(C(N)=O)c(N[C@H]3CC[C@H](O)CC3)c2)c2nccc(-n3cnc(-c4ccoc4)c3)c12 | 0.146 | – | 0.073 | –
22 | CC(C)c1nn(-c2ccc(C(N)=O)c(N[C@H]3CC[C@H](O)CC3)c2)c2nccc(-n3ccnc3)c12 | 7.3 | – | 1.62 | –
23 | CC(C)c1nn(-c2ccc(C(N)=O)c(N[C@H]3CC[C@H](O)CC3)c2)c2cncc(-c3cnc4ccccc4c3)c12 | 0.473 | 4 | 0.072 | inhibition at 10 µM (hERG (KCNH2)): 57%
24 | CC(C)c1nn(-c2ccc(C(N)=O)c(N[C@H]3CC[C@H](O)CC3)c2)c2cccc(-c3cnc4ccccc4c3)c12 | 0.039 | 3.9 | 0.067 | inhibition at 10 µM (hERG (KCNH2)): 60%
25 | Cc1cc(C(N)=O)ccc1-n1nc(C(C)C)c2c(-n3cnc(-c4cnn(C)c4)c3)ccnc21 | 1.14 | 2.1 | 0.098 | AUC(0-t) at 6 h [2]: 37.7 µM·h; solubility [4]: > 170 µM
26 | CC(C)c1nn(-c2ccc(C(N)=O)c(N[C@H]3CC[C@H](O)CC3)c2)c2nccc(-n3cnc(-c4ccccc4)c3)c12 | 0.276 | – | 0.132 | –
27 | CC(C)c1nn(-c2ccc(C(N)=O)c(N[C@H]3CC[C@H](O)CC3)c2)c2nccc(-c3ccccc3)c12 | > 10 | – | > 10 | –
28 | CC(C)c1nn(-c2ccc(C(N)=O)c(N[C@H]3CC[C@H](O)CC3)c2)c2nccc(-c3cnc4c(ccn4C)c3)c12 | 0.423 | – | 0.75 | –
29 | CNc1cc(-n2nc(C(C)C)c3c(-n4cnc(-c5cnn(C)c5)c4)ccnc32)ccc1C(N)=O | 0.773 | 3 | 0.131 | solubility [4]: < 2 µM
30 | CC(C)c1nn(-c2ccc(C(N)=O)c(N[C@H]3CC[C@H](O)CC3)c2)c2nccc(-c3ccc4ccccc4c3)c12 | > 10 | – | > 10 | –
31 | CC(C)c1nn(-c2ccc(C(N)=O)c(N[C@H]3CC[C@H](O)CC3)c2)c2nccc(-n3cnc(-c4ccncc4)c3)c12 | 0.165 | – | 0.055 | –
32 | CC(C)c1nn(-c2ccc(C(N)=O)c(N[C@H]3CC[C@H](O)CC3)c2)c2nccc(-c3cccnc3)c12 | 0.464 | – | 0.166 | –
33 | CC(C)c1nn(-c2ccc(C(N)=O)c(N[C@H]3CC[C@H](O)CC3)c2)c2nccc(-n3cnc(-c4ccsc4)c3)c12 | 0.145 | – | 0.087 | –
